Assay outcomes (PubChem BioAssay)
The list is not random: actives were taken first. Their share in the collection is about 3.1%.
PAFAH1B3 inh – PAFAH1B3 enzyme inhibitors, primary screen, biochemical, fluorescence polarization, human; Platelet-activating factor acetylhydrolase IB subunit alpha1 (Homo sapiens), Q15102; recombinant PAFAH1B3, FP-rhodamine probe; inhibition, % at 3.39 µM; 0.28% of 340,000 active; AID 492972, 2010;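 active = inhibition above the screen-wide average of all tested compounds plus 3 SD, cut at about 25% in these data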;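 also: 0% = enzyme with DMSO only and 100% = wells lacking PAFAH1B3 protein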
Target sequence (Q15102 whole entry, looked up): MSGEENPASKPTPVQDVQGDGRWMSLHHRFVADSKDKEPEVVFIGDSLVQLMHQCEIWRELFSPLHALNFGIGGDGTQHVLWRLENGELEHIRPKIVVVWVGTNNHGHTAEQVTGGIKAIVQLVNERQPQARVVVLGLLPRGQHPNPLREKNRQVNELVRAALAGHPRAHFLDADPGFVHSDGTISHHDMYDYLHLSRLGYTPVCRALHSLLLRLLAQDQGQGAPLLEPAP
PAFAH2 FP inh – PAFAH2 enzyme inhibitors, primary screen, biochemical, fluorescence polarization, human. recombinant PAFAH2, FP-rhodamine activity probe. inhibition, % at 3.39 µM. 0.99% of 340,000 active. AID 492956, 2010;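 active = inhibition above the mean over all tested compounds plus 3 SD, cut at about 30% in these data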;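 also: inhibitors block probe labeling of enzyme so polarization drops; 0% = enzyme with DMSO and 100% = wells lacking PAFAH2 protein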
pPAFAH inh – pPAFAH enzyme inhibitors, primary screen, biochemical, fluorescence polarization, human; Platelet-activating factor acetylhydrolase (Homo sapiens), Q13093; recombinant pPAFAH, FP-rhodamine probe fluorescence polarization; inhibition, % at 3.39 µM; 1.5% of 330,000 active; AID 463082, 2010;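 active = inhibition above the mean inhibition across the screen plus 3 SD, cut at about 25% in these data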;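 also: inhibitors block binding of the rhodamine activity-based probe so polarization drops; 0% = enzyme with DMSO and 100% = wells lacking pPAFAH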
Apaf1 inhib – inhibitors of human Apaf-1 apoptosome, primary screen, biochemical, DEVD-Rh110 fluorescence, uHTS | inhibition, % at 20 µM | 0.71% of 330,000 active | reconstituted apoptosome caspase-3 activity; active = inhibition of at least 40% at 20 µM;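 also: plate controls were DMSO wells for no effect and DEVD-CHO caspase inhibitor wells for full effect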
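Material: biochemical Apaf-1 apoptosome reconstitution. Medium: Hepes buffer, pH 7.5. Also added: cytochrome c activation, bis-DEVD rhodamine 110 substrate. Timing: 30 min compound preincubation, 50 min activation, room temperature. Measured by: rhodamine 110 fluorescence at Ex 480/Em 540 nm.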
PAFAH1B2 inh – PAFAH1B2 enzyme inhibitors, primary screen, biochemical, fluorescence polarization, human; inhibition, % at 3.39 µM; 1.2% of 340,000 active; Platelet-activating factor acetylhydrolase IB subunit alpha2 (Homo sapiens), P68402; recombinant PAFAH1B2, FP-rhodamine activity probe;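 active = inhibition above the mean of all tested compounds plus 3 SD, cut at about 24% in these data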;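 also: 0% = enzyme with DMSO and 100% = wells lacking PAFAH1B2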
Target sequence (P68402 whole entry, looked up): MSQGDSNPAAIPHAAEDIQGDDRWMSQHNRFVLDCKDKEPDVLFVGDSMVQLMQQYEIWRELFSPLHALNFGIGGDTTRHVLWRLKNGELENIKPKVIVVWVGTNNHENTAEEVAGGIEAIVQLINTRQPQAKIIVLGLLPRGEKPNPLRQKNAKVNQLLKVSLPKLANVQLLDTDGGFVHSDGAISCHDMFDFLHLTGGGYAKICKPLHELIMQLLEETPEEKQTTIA
Apaf-1 inh conf2 – Apaf-1 inhibitors, single-dose retest, confirmation, biochemical, fluorescence, DEVD-Rh110, 20 µM; shares compounds with Apaf1 inhib; reconstituted apoptosome, caspase-3 DEVD-Rh110 fluorescence; inhibition, % at 20 µM; 25% of 1,800 active; AID 504614, 2011;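 active = mean inhibition of at least 40% at 20 µM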;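 also: plate controls were DMSO wells for no effect and DEVD-CHO caspase inhibitor control wells for full effect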
Rh110 interf inh – Rh110 fluorescence interference by putative Apaf-1 inhibitors, confirmation, artefact control for Apaf-1 inhibitor project, biochemical, 20 µM | quenched caspase reaction | shares compounds with Apaf1 inhib | 1,800 tested, under 10 active | AID 504615, 2011 | activation (fluorescence interference), % at 20 µM;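 active = signal rise of 40% or more at 20 µM, treated as a fluorescence artifact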
Apaf1 inh interf – fluorescence interference of Apaf-1 inhibitor hits, dose response, artefact control for Apaf-1 inhibitor project. AID 588538, 2011. fluorescence interference counterscreen, Apaf-1 assay format. shares compounds with Apaf1 inhib. 460 tested, under 10 active. IC50, µM; call rule not given here
* marks the source's active call; other numbers are inactive results; · = no result shown; ! = a repeat was not active.

SMILES | PAFAH1B3 inh | PAFAH2 FP inh | pPAFAH inh | Apaf1 inhib | PAFAH1B2 inh | Apaf-1 inh conf2 | Rh110 interf inh | others
N#CC1(C#N)C(c2ccccc2)OC23CCCCC2C1(C#N)C(=N)O3 (stereo not drawn) | 20 | 26 | 16 | 5 | 15 | · | ·
COc1ccccc1/C=C/C(=O)OCC(=O)NC1CCS(=O)(=O)C1 (stereo not drawn) | 11 | 14 | -1 | -78 | 3 | · | ·
Oc1ccc(/C=N\Nc2cc(N3CCOCC3)nc(N3CCOCC3)n2)c(O)c1 | 9 | -4 | 8 | 85* | 4 | 60* | 7 | Apaf1 inh interf=>100
CCN1CCN(C2=C(NS(=O)(=O)c3ccc(Br)cc3)C(=O)c3ccccc3C2=O)CC1 | 11 | 6 | 6 | 88* | 10 | 46* | 1 | Apaf1 inh interf=>100
c1ccc2c(-c3ccc(OCCN4CCCCC4)cc3)c(-c3ccsc3)sc2c1 | 3 | -3 | 2 | 59* | 1 | 10 | 10
CCC(COC)Oc1cc(NCc2ccccc2)c2ncn(C(C)C)c2c1 (stereo not drawn) | 11 | 13 | 13 | 97* | 2 | 67* | 1 | Apaf1 inh interf=>100
CCCCCCCCCCCCOC(=O)C[N+](C)(C)C | · | · | 6 | 46* | · | 10 | 1
COc1ccc(-n2c3nc4ccccc4nc3c3c(=N)oc(C)nc32)cc1 | 5 | 0 | 6 | 96* | 6 | 67* | 6 | Apaf1 inh interf=>100
CN(C)C=Nc1c(Br)cc(Br)c2nonc12 | 7 | -11 | -4 | 43* | 2 | 39 | 2
COc1ccc(S(=O)(=O)N2CC(C)N(C(=O)N(C)C)C2C(C)C)cc1 (stereo not drawn) | 7 | 2 | 0 | 2 | 3 | · | ·
C#CCOCCOCCOCCNc1nc(N2CCOCC2)nc(N2CCN(C(=O)CCCCCCCCCCNC(=O)[C@@H](CCC(=O)O)n3cc(CCCCCN)nn3)CC2)n1 | 11 | 1 | 3 | -11 | -4 | · | ·
Cc1cccc(CC(=O)NCCn2c(C)cc3ccccc32)c1 | -4 | -8 | 8 | 41* | 7 | 15 | 12
CCOc1ccc(-n2nc3ccc(N)cc3n2)cc1 | 17 | 6 | · | 84* | 8 | 24 | 2
CC(=O)c1ccc(S(=O)(=O)NCCC(=O)NC2CCN(Cc3ccccc3)CC2)cc1 | -3 | 0 | 2 | -2 | -4 | · | ·
COc1ccc(C(CCN2CCOCC2)c2c(OC)cc(OC)c3c(-c4ccccc4)cc(=O)oc23)cc1 (stereo not drawn) | 10 | 9 | 0 | 53* | 2 | 2 | 7
Cc1ccc(C)c(S(=O)(=O)N2CCN(C(=O)C3CCN(c4ncnc5sc(C)c(C)c45)CC3)CC2)c1 | -4 | -7 | -5 | 29 | -1 | · | ·
CC(=O)C1=C(c2cccc([N+](=O)[O-])c2)N(C(C)=O)n2c(C)nnc2S1 | 8 | 2 | 7 | 44* | 5 | 40 | 9
Cc1nn(Cc2c(F)c(F)c(F)c(F)c2F)c(C)c1NC(=O)c1ccc(COc2ccc(Cl)cc2Cl)o1 | 1 | -17 | -2 | 46* | -2 | 21 | 6
CN[C@H]1CC[C@@H](c2ccc(Cl)c(Cl)c2)c2ccccc21 | 10 | 3 | -4 | 54* | 2 | 5 | -3
CC(C)(C)OC(=O)N1CCC(c2c(C(=O)NCC3CCN(C4CCCC4)C3)cnn2-c2ccccc2Cl)CC1 (stereo not drawn) | 3 | 5 | 0 | 9 | 1 | · | ·
C#CCOCCOCCOCCNc1nc(N2CCN(C(=O)[C@H]([C@@H](C)CC)n3cc([C@@H](N)Cc4ccc(O)cc4)nn3)CC2)nc(N2CCN(C(=O)[C@H](CCCCN)n3cc([C@@H](N)CO)nn3)CC2)n1 | · | · | -3 | 52* | · | 0 | 1
COCCCNC(=O)/C=C/c1ccc(Cl)cc1Cl | 4 | -8 | 6 | 18 | 7 | · | ·
COc1ccc(NC(=O)CC2Nc3cccc4cccc(c34)NC2=O)cc1 (stereo not drawn) | 24 | 16 | 16 | 94* | 9 | 11 | 1
CCCCCCCCCCOC(=O)Cn1c(COc2ccc(Cl)cc2)[n+](C)c2ccccc21 | 4 | 5 | 11 | 85* | 6 | 90* | 24 | Apaf1 inh interf=>100
CCN(CC)C(=O)[C@H]1C[C@H](CC(=O)NCc2cccc(C(F)(F)F)c2)C(=O)N2CCc3c([nH]c4ccc(Cl)cc34)[C@]12C | 3 | 3 | 0 | 46* | 1 | 29 | 17
SMILES | PAFAH1B3 inh | PAFAH2 FP inh | pPAFAH inh | Apaf1 inhib | PAFAH1B2 inh | Apaf-1 inh conf2 | Rh110 interf inh | others
O=C1c2[nH]nc(-c3ccccc3O)c2C(c2cccc(Cl)c2)N1Cc1ccco1 (stereo not drawn) | -3 | -11 | -2 | 42* | -7 | 34 | 4
Cc1cc(/C=C2\SC(=O)N(C)C2=O)c(C)n1-c1ccc(O)cc1 | 7 | 0 | 17 | 71* | -4 | 18 | 9
CCOC(=O)N1CCN(C(=O)N2CCOCC2)CC1 | 12 | 7 | 1 | -16 | 7 | · | ·
COc1ccc(-c2c(-c3cc(OC)cc(OC)c3)sc3ccc(OC)cc23)cc1 | -1 | 0 | -2 | 3 | -3 | · | ·
N/C(=N\OC(=O)c1ccccc1)c1cccnc1 | 5 | -2 | -1 | 1 | -2 | · | ·
COc1cccc(C2CC(=O)Nc3cc(OC)c(OC)cc32)c1 (stereo not drawn) | 4 | -4 | · | -6 | 5 | · | ·
O=C(COC(=O)c1ccc(CNS(=O)(=O)c2ccc(F)c(Cl)c2)cc1)NC1CCCCCCC1 | -8 | 1 | 7 | 11 | -5 | · | ·
CSc1ccc2c(c1)C(N1CCN(C)CC1)Cc1ccccc1S2 (stereo not drawn) | 2 | 6 | 7 | 48*! | 4 | 21 | 17
CCn1c2ccccc2c2cc(NC(=O)N3CCOCC3)ccc21 | 7 | 3 | -2 | 18 | 0 | · | ·
Cc1cc2cc(CNC(=O)Nc3cccc(Cl)c3)ccc2n1C | 2 | 10 | 14 | 49* | 2 | 12 | 2
CCOc1ccc(CCNC(=O)COC(=O)c2cc(=O)[nH]c3ccccc23)cc1OCC | -1 | 4 | 3 | 5 | 2 | · | ·
COC(=O)C1(C)COP(=O)(NC23CC4CC(CC(C4)C2)C3)OC1 (stereo not drawn) | 1 | 2 | · | · | 6 | · | ·
Cc1cc(C)cc(NC(=S)Nc2cccc3cnccc23)c1 | 3 | -6 | · | 98* | -1 | 17 | -1
Cc1ccc(S(=O)(=O)/N=C2\C=C(NS(=O)(=O)c3ccccc3)C(=O)c3ccccc32)c(C)c1 | -10 | 20 | · | · | 1 | · | ·
Cc1ccc(CNC(=O)CS(=O)(=O)Cc2nc(-c3ccc(C)cc3)oc2C)cc1 | 3 | 0 | -9 | 8 | -6 | · | ·
